Measurements: ChEMBL document CHEMBL4346654 (Eur J Med Chem, 2019)
≈ marks a conversion by molar mass, not a printed value.

Columns and labels:
Format in all cases: functional
[1] = test system: Streptococcus pyogenes; assay: Antibacterial activity against MLS-resistant Streptococcus pyogenes 01-968 expressing inducible ermB gene assessed as reduction in microbial growth by CLSI based two-fold broth dilution method
[2] = test system: Haemophilus influenzae; assay: Bactericidal activity against azithromycin-susceptible Haemophilus influenzae ATCC 49247 pretreated followed by subculture in absence of compound measured after 24 hrs
How it was run: (§1)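 Isolates were identified by 16S rDNA sequencing. MIC was determined by CLSI-recommended two-fold broth dilution. For MBC, samples from 1–8 fold MIC were transferred to culture medium and subcultured for 24 h without antibiotic.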

[3] = test system: Streptococcus pyogenes; assay: Bactericidal activity against MLS-resistant Streptococcus pyogenes 01-968 expressing inducible ermB gene pretreated followed by subculture in absence of compound measured after 24 hrs
How it was run: (§2)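 MBC assay. Following MIC determination by CLSI standard two-fold broth dilution, samples at 1–8 fold MIC were transferred to fresh culture medium. They were subcultured for 24 h without antibiotic. Isolates were identified by 16S rDNA sequencing. S. aureus ATCC 29213 was used as a control strain.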

[4] = test system: Staphylococcus aureus; assay: Bactericidal activity against MLS-resistant Staphylococcus aureus PU 20 expressing constitutive ermC gene pretreated followed by subculture in absence of compound measured after 24 hrs; how it was run: as §2
[5] = test system: Streptococcus pyogenes; assay: Selectivity ratio of MBC to MIC for MLS-resistant Streptococcus pyogenes 01-968 expressing inducible ermB gene
How it was run: (§3)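 MBC/MIC ratio. MIC was measured by CLSI standard two-fold broth dilution. MBC was measured by transferring samples at 1–8 fold MIC to culture medium and subculturing for 24 h without antibiotic. Isolates were identified by 16S rDNA sequencing.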

[6] = test system: Staphylococcus aureus; assay: Antibacterial activity against MLS-resistant Staphylococcus aureus PU 32 expressing inducible ermA gene assessed as reduction in microbial growth by CLSI based two-fold broth dilution method
[7] = test system: Staphylococcus aureus; assay: Antibacterial activity against MLS-resistant Staphylococcus aureus PU 20 expressing constitutive ermC gene assessed as reduction in microbial growth by CLSI based two-fold broth dilution method
[8] = test system: Streptococcus pneumoniae; assay: Bactericidal activity against erythromycin-susceptible Streptococcus pneumoniae ATCC49619 pretreated followed by subculture in absence of compound measured after 24 hrs; how it was run: as §1
[9] = test system: Haemophilus influenzae; assay: Selectivity ratio of MBC to MIC for azithromycin-susceptible Haemophilus influenzae ATCC 49247; how it was run: as §1
[10] = test system: Haemophilus influenzae; assay: Antibacterial activity against azithromycin-susceptible Haemophilus influenzae ATCC 49247 assessed as reduction in microbial growth by CLSI based two-fold broth dilution method
[11] = test system: Streptococcus pneumoniae; assay: Antibacterial activity against penicillin-susceptible Streptococcus pneumoniae PU 09 expressing mef gene assessed as reduction in microbial growth by CLSI based two-fold broth dilution method
[12] = test system: Streptococcus pneumoniae; assay: Bactericidal activity against penicillin-susceptible Streptococcus pneumoniae PU 09 expressing mef gene pretreated followed by subculture in absence of compound measured after 24 hrs; how it was run: as §1
[13] = test system: Staphylococcus aureus; assay: Selectivity ratio of MBC to MIC for MLS-resistant Staphylococcus aureus PU 20 expressing constitutive ermC gene; how it was run: as §3
[14] = test system: Staphylococcus aureus; assay: Selectivity ratio of MBC to MIC for MLS/methicillin-resistant Staphylococcus aureus PU 32 expressing inducible ermA gene; how it was run: as §3
[15] = test system: Streptococcus pneumoniae; assay: Antibacterial activity against Streptococcus pneumoniae 07P390 expressing constitutive ermB gene assessed as reduction in microbial growth by CLSI based two-fold broth dilution method
[16] = test system: Streptococcus pneumoniae; assay: Antibacterial activity against erythromycin-susceptible Streptococcus pneumoniae ATCC49619 assessed as reduction in microbial growth by CLSI based two-fold broth dilution method
[17] = test system: Streptococcus pneumoniae; assay: Selectivity ratio of MBC to MIC for erythromycin-susceptible Streptococcus pneumoniae ATCC49619; how it was run: as §1
[18] = test system: Staphylococcus aureus; assay: Bactericidal activity against MLS/methicillin-resistant Staphylococcus aureus PU 32 expressing inducible ermA gene pretreated followed by subculture in absence of compound measured after 24 hrs; how it was run: as §2
[19] = test system: Streptococcus pneumoniae; assay: Selectivity ratio of MBC to MIC for penicillin-susceptible Streptococcus pneumoniae PU 09 expressing mef gene; how it was run: as §1
[20] = test system: Streptococcus pneumoniae; assay: Bactericidal activity against Streptococcus pneumoniae 07P390 expressing constitutive ermB gene pretreated followed by subculture in absence of compound measured after 24 hrs; how it was run: as §1
[21] = test system: Streptococcus pneumoniae; assay: Selectivity ratio of MBC to MIC for Streptococcus pneumoniae 07P390 expressing constitutive ermB gene; how it was run: as §1
[22] = test system: Moraxella catarrhalis; assay: Selectivity ratio of MBC to MIC for erythromycin-susceptible Moraxella catarrhalis 13L332; how it was run: as §1
[23] = test system: Streptococcus pyogenes; assay: Bactericidal activity against MLS-resistant Streptococcus pyogenes 12-206 expressing constitutive ermA gene pretreated followed by subculture in absence of compound measured after 24 hrs; how it was run: as §2
[24] = test system: Moraxella catarrhalis; assay: Bactericidal activity against erythromycin-susceptible Moraxella catarrhalis 13L332 pretreated followed by subculture in absence of compound measured after 24 hrs; how it was run: as §1
[25] = test system: Streptococcus pyogenes; assay: Selectivity ratio of MBC to MIC for Streptococcus pyogenes 12-207 expressing mef gene; how it was run: as §1
[26] = test system: Streptococcus pyogenes; assay: Selectivity ratio of MBC to MIC for MLS-resistant Streptococcus pyogenes 12-206 expressing constitutive ermA gene; how it was run: as §3
[27] = test system: Streptococcus pyogenes; assay: Bactericidal activity against Streptococcus pyogenes 12-207 expressing mef gene pretreated followed by subculture in absence of compound measured after 24 hrs; how it was run: as §1
[28] = test system: Streptococcus pyogenes; assay: Antibacterial activity against Streptococcus pyogenes 12-207 expressing mef gene assessed as reduction in microbial growth by CLSI based two-fold broth dilution method
[29] = test system: Moraxella catarrhalis; assay: Antibacterial activity against erythromycin-susceptible Moraxella catarrhalis 13L332 assessed as reduction in microbial growth by CLSI based two-fold broth dilution method
[30] = test system: Streptococcus pyogenes; assay: Antibacterial activity against MLS-resistant Streptococcus pyogenes 12-206 expressing constitutive ermA gene assessed as reduction in microbial growth by CLSI based two-fold broth dilution method

| SMILES | MIC [1] [µg/mL] | MBC [2] [µg/mL] | MBC [3] [µg/mL] | MBC [4] [µg/mL] | Selectivity ratio [5] | MIC [6] [µg/mL] | MIC [7] [µg/mL] | MBC [8] [µg/mL] | Selectivity ratio [9] | MIC [10] [µg/mL] | MIC [11] [µg/mL] | MBC [12] [µg/mL] | Selectivity ratio [13] | Selectivity ratio [14] | MIC [15] [µg/mL] | MIC [16] [µg/mL] | Selectivity ratio [17] | MBC [18] [µg/mL] | Selectivity ratio [19] | MBC [20] [µg/mL] | also measured |
| --- | --- | --- | --- | --- | --- | --- | --- | --- | --- | --- | --- | --- | --- | --- | --- | --- | --- | --- | --- | --- | --- |
| CC[C@H]1OC(=O)[C@@](C)(F)C(=O)[C@H](C)[C@@H](O[C@@H]2O[C@H](C)C[C@H](N(C)C)[C@H]2O)[C@](C)(OC)C[C@@H](C)/C(=N\OCC#Cc2cncc3ccccc23)[C@H](C)[C@H]2OC(=O)O[C@@]21C | 0.5 | 128 (≈ 158 µM) | > 4 | > 256 | >8 | 4 | 64 | 4 (≈ 4.93 µM) | 2 | 64 | 8 | 8 (≈ 9.85 µM) | >4 | >8 | > 32 | 2 | 2 | > 32 | 1 | – | – |
| CC[C@H]1OC(=O)[C@@](C)(F)C(=O)[C@H](C)[C@@H](O[C@@H]2O[C@H](C)C[C@H](N(C)C)[C@H]2O)[C@](C)(OC)C[C@@H](C)/C(=N\OCC#Cc2ccc3c(c2)c(=O)c(C(=O)O)cn3C2CC2)[C@H](C)[C@H]2OC(=O)O[C@@]21C | 0.25 | 16 (≈ 17.5 µM) | 2 (≈ 2.19 µM) | 128 (≈ 140 µM) | 8 | 1 | 32 | 0.5 (≈ 0.548 µM) | 2 | 8 | 2 | 4 (≈ 4.39 µM) | 4 | 4 | 4 | 0.25 | 2 | 4 (≈ 4.39 µM) | 2 | 32 (≈ 35.1 µM) | Selectivity ratio [21]: 8 |
| CC[C@H]1OC(=O)[C@@](C)(F)C(=O)[C@H](C)[C@@H](O[C@@H]2O[C@H](C)C[C@H](N(C)C)[C@H]2O)[C@](C)(OC)C[C@@H](C)/C(=N\OCCCc2ccc3c(c2)c(=O)c(C(=O)O)cn3C2CC2)[C@H](C)[C@H]2OC(=O)O[C@@]21C | 0.125 | 32 (≈ 34.9 µM) | > 1 | 128 (≈ 140 µM) | >8 | 4 | 64 | 0.25 (≈ 0.273 µM) | 2 | 16 | 2 | 2 (≈ 2.18 µM) | 2 | 2 | 8 | 0.125 | 2 | 8 (≈ 8.73 µM) | 1 | 16 (≈ 17.5 µM) | Selectivity ratio [21]: 2 |
| CC[C@H]1OC(=O)[C@@](C)(F)C(=O)[C@H](C)[C@@H](O[C@@H]2O[C@H](C)C[C@H](N(C)C)[C@H]2O)[C@](C)(OC/C=C/c2ccc3c(c2)c(=O)c(C(=O)O)cn3C2CC2)C[C@@H](C)/C(=N\OC)[C@H](C)[C@H]2OC(=O)O[C@@]21C | 0.031 | 4 (≈ 4.38 µM) | 0.25 (≈ 0.274 µM) | 128 (≈ 140 µM) | 8 | 0.25 | 64 | 0.25 (≈ 0.274 µM) | 2 | 2 | 2 | 2 (≈ 2.19 µM) | 2 | 8 | 1 | 0.125 | 2 | 2 (≈ 2.19 µM) | 1 | 8 (≈ 8.75 µM) | Selectivity ratio [21]: 8 |
| CC[C@H]1OC(=O)[C@@](C)(F)C(=O)[C@H](C)[C@@H](O[C@@H]2O[C@H](C)C[C@H](N(C)C)[C@H]2O)[C@](C)(OC)C[C@@H](C)/C(=N\OC/C=C/c2cnc3ccccc3c2N)[C@H](C)[C@H]2OC(=O)O[C@@]21C | 0.016 | 32 (≈ 38.6 µM) | > 0.125 | 128 (≈ 154 µM) | >8 | 1 | 64 | 0.25 (≈ 0.302 µM) | 2 | 16 | 2 | 2 (≈ 2.41 µM) | 2 | 8 | 32 | 0.125 | 2 | 8 (≈ 9.65 µM) | 1 | 32 (≈ 38.6 µM) | Selectivity ratio [21]: 1 |
| CC[C@H]1OC(=O)[C@@](C)(F)C(=O)[C@H](C)[C@@H](O[C@@H]2O[C@H](C)C[C@H](N(C)C)[C@H]2O)[C@](C)(OC)C[C@@H](C)/C(=N\OCC#Cc2ccc3c(c2)c(=O)c(C(=O)NC)cn3CC)[C@H](C)[C@H]2OC(=O)O[C@@]21C | ≤ 0.002 | 64 (≈ 70.1 µM) | > 0.016 | > 256 | >8 | 2 | 128 | ≤ 0.008 | 2 | 32 | 0.25 | 1 (≈ 1.1 µM) | – | >8 | 0.125 | ≤ 0.008 | – | > 16 | 4 | > 1 | Selectivity ratio [22]: >8; MBC [23]: > 1 µg/mL; MBC [24]: > 32 µg/mL; Selectivity ratio [25]: 4; Selectivity ratio [21]: >8; Selectivity ratio [26]: >8; MBC [27]: 1 µg/mL (≈ 1.1 µM); MIC [28]: 0.25 µg/mL; MIC [29]: 4 µg/mL; MIC [30]: 0.125 µg/mL |
